The source made the active and inactive calls. No cut-off for these calls is given here.
What was measured:
[1] = Mutagenicity in Swiss albino mouse assessed as frequency of micronucleated reticulocytes per 2000 cells at 100 mg/kg administered via gavage by acridine orange staining-based micronucleus test; type: toxicity, organism-based; conditions: in vivo, po
How it was run: (§1)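 Male Swiss albino mice (30 ± 4 g, 5 per group) were dosed by gavage at 25, 50 or 100 mg/kg. Controls: 0.5% hydroxyethylcellulose (negative) and ip cyclophosphamide 50 mg/kg (positive). Peripheral blood was placed on acridine orange (1 mg/mL) pre-stained slides heated at 70 °C. Fluorescence microscopy used 488 nm light; micronucleated cells were counted among 2000 reticulocytes per animal.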

Mus musculus [2] = assay: Mutagenic index, ratio of test compound effect to hydroxyethylcellulose effect for Swiss albino mouse assessed as frequency of micronucleated reticulocytes per 2000 cells at 25 mg/kg administered via gavage; type: organism-based; conditions: in vivo, po
How it was run: (§2)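 Male Swiss albino mice (5 per group) received 25, 50 or 100 mg/kg by gavage. The negative control got 0.3 mL of 0.5% hydroxyethylcellulose; the positive control got cyclophosphamide 50 mg/kg ip. Micronucleated reticulocytes were counted per 2000 cells on acridine orange-stained slides. MI = treated MNRET ÷ negative-control MNRET.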

[3] = Renal toxicity in Balb/c mouse infected with promastigote stage of Leishmania amazonensis MPRO/BR/1972/M1841-LV-79 assessed as change in plasma creatinine level at 0.13 to 0.25 mg/kg, ip administered once daily for 15 days measured post-last dose; type: organism-based; conditions: in vivo, 360 h
How it was run: (§3)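 Female BALB/c mice (4 weeks old, 5 per group) were infected in the left hind footpad with 1 × 10^7 parasites/mL of infective promastigotes. After six weeks they received daily ip doses for 15 days: 0.13 or 0.25 mg/kg/day (from DMSO stock in PBS, 0.1% DMSO), AmpB 2 mg/kg/day in sterile water, or PBS. Controls were untreated infected and uninfected mice. At end of treatment, plasma bilirubin, AST, ALT, ALP, urea and creatinine were measured with commercial kits.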

Leishmania amazonensis [4] = assay: Antileishmanial activity against promastigote stage of Leishmania amazonensis MPRO/BR/1972/M1841-LV-79 infected in Balb/c mouse assessed as reduction in parasitic load at 0.13 mg/kg, ip administered once daily for 15 days by limiting dilution method relative to control; type: functional; set-up: scale not given: the % may be the effect or the level left
How it was run: (§4)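 Footpad-infected female BALB/c mice (1 × 10^7 parasites/mL promastigotes; 5 per group) were treated from six weeks post-infection. Dosing was daily ip for 15 days: 0.13 or 0.25 mg/kg/day (PBS, 0.1% DMSO), AmpB 2 mg/kg/day, or PBS vehicle. Skin-lesion parasite burden was quantified after treatment by limiting dilution and compared with untreated infected mice. Data are mean ± SD.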

Leishmania amazonensis [5] = assay: Antileishmanial activity against promastigote stage of Leishmania amazonensis MPRO/BR/1972/M1841-LV-79 infected in Balb/c mouse assessed as increase in plasma bilirubin level at 0.13 to 0.25 mg/kg, ip administered once daily for 15 days measured during compound dosing; type: functional, organism-based
[6] = Mutagenicity in Swiss albino mouse assessed as frequency of micronucleated reticulocytes per 2000 cells at 25 mg/kg administered via gavage by acridine orange staining-based micronucleus test; type: toxicity, organism-based; conditions: in vivo, po; how it was run: as §1
[7] = Cytotoxicity against mouse peritoneal macrophages assessed as decrease in cell viability after 24 hrs by MTT assay; type: cell-based, Peritoneal macrophage
How it was run: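 Peritoneal macrophages (1 × 10^5/well) in RPMI 1640 with 10% FBS, 25 mM HEPES and 2 mM L-glutamine were pre-incubated 4 h. They were then exposed to compounds for 24 h at 37 °C, 5% CO2. Viability was read by MTT; CC50 determined.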

Leishmania amazonensis [8] = assay: Antileishmanial activity against promastigote stage of Leishmania amazonensis MPRO/BR/1972/M1841-LV-79 infected in Balb/c mouse assessed as reduction in volume of foot lesions at 0.13 to 0.25 mg/kg, ip administered once daily for 15 days measured every 5 days during compound dosing by caliper method; type: functional, organism-based
How it was run: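 Infected BALB/c mice (5 per group) were dosed daily ip for 15 days, starting six weeks after footpad inoculation: 0.13 or 0.25 mg/kg/day, AmpB 2 mg/kg/day, or PBS. Foot lesion thickness was measured with a dial caliper every 5 days.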

Leishmania amazonensis [9] = assay: Antileishmanial activity against promastigote stage of Leishmania amazonensis MPRO/BR/1972/M1841-LV-79 infected in Balb/c mouse assessed as decrease in plasma alanine aminotransferase level at 0.13 to 0.25 mg/kg, ip administered once daily for 15 days measured post-last dose; type: functional, organism-based; how it was run: as §3
Leishmania amazonensis [10] = assay: Antileishmanial activity against promastigote stage of Leishmania amazonensis MPRO/BR/1972/M1841-LV-79 assessed as parasite growth inhibition after 72 hrs by MTT assay; type: functional, organism-based; conditions: MPRO/BR/1972/M1841-LV-79, 72 h
How it was run: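 Promastigotes at 1 × 10^7/mL in LIT + 10% FBS were exposed 72 h at 28 °C to ten concentrations, 0.5–100 µM (final DMSO 0.1%). Viability was read by MTT, with formazan dissolved in SDS-HCl and absorbance at 570 nm. Run in triplicate; IC50 from nonlinear regression.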

Leishmania amazonensis [11] = assay: Antileishmanial activity against promastigote stage of Leishmania amazonensis MPRO/BR/1972/M1841-LV-79 infected in Balb/c mouse assessed as decrease in plasma alkaline phosphatase level at 0.13 to 0.25 mg/kg, ip administered once daily for 15 days measured post-last dose; type: functional, organism-based; how it was run: as §3
[12] = Mutagenicity in Swiss albino mouse assessed as frequency of micronucleated reticulocytes per 2000 cells at 50 mg/kg administered via gavage by acridine orange staining-based micronucleus test; type: toxicity, organism-based; conditions: in vivo, po; how it was run: as §1
Leishmania amazonensis [13] = assay: Antileishmanial activity against promastigote stage of Leishmania amazonensis MPRO/BR/1972/M1841-LV-79 infected in Balb/c mouse assessed as decrease in plasma aspartate aminotransferase level at 0.13 to 0.25 mg/kg, ip administered once daily for 15 days measured post-last dose; type: functional, organism-based; how it was run: as §3
Leishmania amazonensis [14] = assay: Antileishmanial activity against Leishmania amazonensis MPRO/BR/1972/M1841-LV-79 amastigotes infected in mouse peritoneal macrophages assessed as parasite growth inhibition after 24 hrs by Giemsa staining-based microscopic method; type: functional, organism-based; conditions: MPRO/BR/1972/M1841-LV-79, 24 h
How it was run: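 Peritoneal macrophages (3 × 10^5/well on coverslips, RPMI 1640 + 10% FBS) adhered 4 h at 37 °C, 5% CO2, then infected with stationary-phase promastigotes at 5:1 for 4 h. After washing, cells were cultured 18 h, then treated 24 h with compounds or reference drugs. Cells were methanol-fixed and Giemsa-stained. Infection index = % infected macrophages × mean amastigotes per infected cell. IC50 was fitted by regression.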

[15] = Renal toxicity in Balb/c mouse infected with promastigote stage of Leishmania amazonensis MPRO/BR/1972/M1841-LV-79 assessed as change in plasma urea level at 0.13 to 0.25 mg/kg, ip administered once daily for 15 days measured post-last dose; type: organism-based; conditions: in vivo, 360 h; how it was run: as §3
Mus musculus [16] = assay: Mutagenic index, ratio of test compound effect to hydroxyethylcellulose effect for Swiss albino mouse assessed as frequency of micronucleated reticulocytes per 2000 cells at 50 mg/kg administered via gavage; type: organism-based; conditions: in vivo, po; how it was run: as §2
Mus musculus [17] = assay: Mutagenic index, ratio of test compound effect to hydroxyethylcellulose effect for Swiss albino mouse assessed as frequency of micronucleated reticulocytes per 2000 cells at 100 mg/kg administered via gavage; type: organism-based; conditions: in vivo, po; how it was run: as §2
[18] = Safety index, ratio of CC50 for mouse peritoneal macrophages to IC50 for Leishmania amazonensis MPRO/BR/1972/M1841-LV-79 amastigotes infected in mouse peritoneal macrophages; type: toxicity; conditions: read-out: Ratio CC50/IC50
Leishmania amazonensis [19] = assay: Antileishmanial activity against Leishmania amazonensis MPRO/BR/1972/M1841-LV-79 amastigotes infected in mouse peritoneal macrophages assessed as reduction in number of intracellular amastigotes at 25 uM after 72 hrs by Giemsa staining-based microscopic method relative to control; type: functional; set-up: scale not given: the % may be the effect or the level left
How it was run: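 Infected peritoneal macrophages were treated with 25 µM of each compound, pentamidine or AmpB for 72 h. The infection index (% infected macrophages × amastigotes per infected macrophage) was compared with untreated infected cells. Data are given as mean ± SD.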

[20] = Toxicity in Balb/c mouse infected with promastigote stage of Leishmania amazonensis MPRO/BR/1972/M1841-LV-79 assessed as change in body weight at 0.13 to 0.25 mg/kg, ip administered once daily for 15 days measured during compound dosing; type: organism-based; conditions: in vivo, 360 h
Leishmania amazonensis [21] = assay: Antileishmanial activity against promastigote stage of Leishmania amazonensis MPRO/BR/1972/M1841-LV-79 infected in Balb/c mouse assessed as reduction in parasitic load at 0.25 mg/kg, ip administered once daily for 15 days by limiting dilution method relative to control; type: functional; set-up: scale not given: the % may be the effect or the level left; how it was run: as §4
[22] = Safety index, ratio of CC50 for mouse peritoneal macrophage to IC50 for promastigote stage of Leishmania amazonensis MPRO/BR/1972/M1841-LV-79; type: toxicity; conditions: read-out: Ratio CC50/IC50

Structure (SMILES) | CC50 at 24 h [7] | IC50 (Leishmania amazonensis [10]) | IC50 (Leishmania amazonensis [14]) | selectivity ratio [18] | Activity (Leishmania amazonensis [19]) | selectivity ratio [22] | other results
O=C(/N=C(/NCc1ccccc1)Nc1ccc(Br)cc1)c1ccccc1 | 738 µM | 19.6 µM | 5.6 µM | 132 | 86% | 37.7 | Activity [1]: 6; Ratio (Mus musculus [2]): 1.4; Activity [3]: Non-Toxic; Activity (Leishmania amazonensis [4]): 46%; Activity (Leishmania amazonensis [5]): Active; Activity [6]: 7; Activity (Leishmania amazonensis [8]): Active; Activity (Leishmania amazonensis [9]): Active; Activity (Leishmania amazonensis [11]): Active; Activity [12]: 8; Activity (Leishmania amazonensis [13]): inactive; Activity [15]: Non-Toxic; Ratio (Mus musculus [16]): 1.6; Ratio (Mus musculus [17]): 1.2; Activity [20]: Non-Toxic; Activity (Leishmania amazonensis [21]): 60%
N=C(N)c1ccc(OCCCCCOc2ccc(C(=N)N)cc2)cc1 [PENTAMIDINE] | 35.7 µM | 7.6 µM | 5.07 µM | 7 | 81% | 4.7 | –
O=C(/N=C(/NCc1ccccc1)Nc1ccc(F)cc1)c1ccccc1 | 866 µM | 21.9 µM | 19 µM | 45.5 | 70% | 39.5 | –
O=C(/N=C(/NCc1ccccc1)Nc1ccc(C(F)(F)F)cc1)c1ccccc1 | 18.6 µM | 6.8 µM | 21.4 µM | 0.8 | – | 2.7 | –
O=C(/N=C(/NCc1ccccc1)Nc1ccc(I)cc1)c1ccccc1 | 619 µM | 15.9 µM | 7.1 µM | 87.1 | 78% | 38.9 | Activity [1]: 6; Ratio (Mus musculus [2]): 0.6; Activity [6]: 3; Activity [12]: 5; Ratio (Mus musculus [16]): 1; Ratio (Mus musculus [17]): 1.2
O=C(/N=C(/NCc1ccccc1)Nc1ccc(Cl)cc1)c1ccccc1 | 827 µM | 19.7 µM | 41.2 µM | 20.1 | 19% | 42 | –
O=C(/N=C(/NCc1ccccc1)Nc1ccccc1)c1ccccc1 | 35.9 µM | 22.6 µM | – | – | – | 1.6 | –
Cc1ccc(N/C(=N\C(=O)c2ccccc2)NCc2ccccc2)cc1 | 876 µM | 20.9 µM | 24.2 µM | 36.2 | – | 41.9 | –
COc1ccc(N/C(=N\C(=O)c2ccccc2)NCc2ccccc2)cc1 | 837 µM | 25.4 µM | 21.1 µM | 39.6 | – | 32.9 | –
O=C(/N=C(/NCc1ccccc1)Nc1ccc([N+](=O)[O-])cc1)c1ccccc1 | 802 µM | 11.5 µM | 22.1 µM | 36.4 | – | 69.7 | –
CC(C)(C)c1ccc(N/C(=N\C(=O)c2ccccc2)NCc2ccccc2)cc1 | 1120 µM | 25.9 µM | 17.2 µM | 65 | – | 43.2 | –

From ChEMBL document CHEMBL4346679, “N, N', N″-trisubstituted guanidines: Synthesis, characterization and evaluation of their leishmanicidal activity” (Eur J Med Chem, 2019)
